# In ChEMBL document CHEMBL3272255, “Substituted alpah-methylbenzyl and tricyclic arylalkyl lactamimides as inhibitors of blood platelet aggregation” (J Med Chem, 1976):
# Key:
# Cavia porcellus [1] = assay: Antiplatelet activity in guinea pig assessed as inhibition of 0.8 ug/ml ADP-induced platelet aggregation measured as area between aggregation curve and baseline transmittance at 100 mg/kg, po for 4 days measured at 2 hrs post last dose by aggregometric analysis relative to control; type: functional
# Procedure, shortened: (§1)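 Guinea pigs were dosed by stomach tube at the stated dose daily for 4 days, with an untreated control group kept in parallel. Blood was taken by heart puncture 2 h after the last dose, and citrated PRP was isolated and adjusted. ADP was added in vitro. Total response was the area between the aggregation curve and baseline transmittance over 5 min, measured by planimeter. Percent inhibition came from group-average total response, treated vs control.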
# Cavia porcellus [2] = assay: Antiplatelet activity in guinea pig assessed as 0.45 ug/ml ADP-induced platelet aggregation measured as change in light transmittance at 100 mg/kg, po for 4 days measured at 2 hrs post last dose by aggregometric analysis
# [3] = Antiplatelet activity in human platelet rich plasma assessed as inhibition of ADP-induced platelet aggregation at 30 ug/ml after 20 mins by aggregometric analysis relative to control; type: functional
# Procedure, shortened: (§2)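 Human blood came from fasting donors who had taken no drugs for 5 days. It was citrated 1:9 with 3.8% sodium citrate. PRP was prepared at 100g for 10 min and PPP at 1500g for 15 min, and PRP was diluted with autologous PPP to 400000 platelets/mm³. Compound or saline control was incubated 20 min at 37°, then ADP was added at 2 μg/ml final. Percent inhibition was calculated from maximal ΔT, test vs control.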
# [4] = Antiplatelet activity in human platelet rich plasma assessed as platelet factor-3 release at 300 ug/ml after 20 mins relative to control
# Cavia porcellus [5] = assay: Antiplatelet activity in guinea pig assessed as inhibition of 0.8 ug/ml ADP-induced platelet aggregation measured as change in light transmittance at 100 mg/kg, po for 4 days measured at 2 hrs post last dose by aggregometric analysis relative to control; type: functional
# Procedure, shortened: (§3)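 Dosing was oral by stomach tube for 4 days, alongside an untreated control group. Blood was drawn by heart puncture 2 h after the final dose, then citrated PRP was isolated and adjusted for aggregometry. ADP was added in vitro at the stated concentration. The read-out was the maximum increase in light transmittance (ΔT); group means were compared, treated vs control.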
# Cavia porcellus [6] = assay: Antiplatelet activity in guinea pig assessed as inhibition of 0.45 ug/ml ADP-induced platelet aggregation measured as area between aggregation curve and baseline transmittance at 100 mg/kg, po for 4 days measured at 2 hrs post last dose by aggregometric analysis relative to control; type: functional; procedure, shortened: as §1
# Cavia porcellus [7] = assay: Antiplatelet activity in guinea pig assessed as inhibition of 0.8 ug/ml ADP-induced platelet aggregation measured as change in light transmittance at 30 mg/kg, po for 4 days measured at 2 hrs post last dose by aggregometric analysis relative to control; type: functional; procedure, shortened: as §3
# Cavia porcellus [8] = assay: Antiplatelet activity in guinea pig assessed as inhibition of 0.45 ug/ml ADP-induced platelet aggregation measured as change in light transmittance at 30 mg/kg, po for 4 days measured at 2 hrs post last dose by aggregometric analysis relative to control; type: functional; procedure, shortened: as §3
# Cavia porcellus [9] = assay: Toxicity in guinea pig assessed as mortality at 300 mg/kg, po measured after third dose; type: organism-based; design: dose 300 mg/kg, route oral; conditions: in vivo
# Cavia porcellus [10] = assay: Antiplatelet activity in guinea pig assessed as inhibition of 0.8 ug/ml ADP-induced platelet aggregation measured as area between aggregation curve and baseline transmittance at 30 mg/kg, po for 4 days measured at 2 hrs post last dose by aggregometric analysis relative to control; type: functional; procedure, shortened: as §1
# Cavia porcellus [11] = assay: Antiplatelet activity in guinea pig assessed as inhibition of 0.45 ug/ml ADP-induced platelet aggregation measured as area between aggregation curve and baseline transmittance at 30 mg/kg, po for 4 days measured at 2 hrs post last dose by aggregometric analysis relative to control; type: functional; procedure, shortened: as §1
# [12] = Antiplatelet activity in human platelet rich plasma assessed as inhibition of ADP-induced platelet aggregation at 10 ug/ml after 20 mins by aggregometric analysis relative to control; type: functional; procedure, shortened: as §2
# [13] = Antiplatelet activity in human platelet rich plasma assessed as inhibition of platelet factor-3 release at 100 ug/ml after 20 mins relative to control; type: functional
# Procedure, shortened: (§4)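 Test compound solution was incubated in human citrated PRP at 37° for 20 min. PF3 activity was then measured by a modified Stypven test, with plasma diluted 1:10.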
# [14] = Antiplatelet activity in human platelet rich plasma assessed as inhibition of ADP-induced platelet aggregation at 100 ug/ml after 20 mins by aggregometric analysis relative to control; type: functional; procedure, shortened: as §2
# [15] = Antiplatelet activity in human platelet rich plasma assessed as inhibition of platelet factor-3 release at 30 ug/ml after 20 mins relative to control; type: functional; procedure, shortened: as §4
SMILES,inhibition at 30 µg/mL [3],%max [4],inhibition at 10 µg/mL [12],%max [13],inhibition at 100 µg/mL [14],also measured
CC(/N=C1/CCCCCN1)c1cccc2ccccc12.Cl (stereo not drawn),46%,0.037%,0%,0.003%,70%,inhibition in vivo at 100 mg/kg (Cavia porcellus [1]): 0%; ΔT % at 100 mg/kg (Cavia porcellus [2]): 7.1%; ΔT % at 100 mg/kg (Cavia porcellus [5]): 21.6%; inhibition in vivo at 100 mg/kg (Cavia porcellus [6]): 0%; ΔT % at 30 mg/kg (Cavia porcellus [7]): 29%; ΔT % at 30 mg/kg (Cavia porcellus [8]): 7%; Activity (Cavia porcellus [9]): Toxic; inhibition in vivo at 30 mg/kg (Cavia porcellus [10]): 0%; inhibition in vivo at 30 mg/kg (Cavia porcellus [11]): 33%
CCCCCCCCCCCCCc1ccc(C(C)/N=C2\CCCCCN2)cc1 (stereo not drawn),33%,,16%,,100%,
CCCCCCCCCCCCOc1ccc(C(C)/N=C2\CCCCCN2)cc1 (stereo not drawn),,,,,64%,
CC(/N=C1\CCCCCN1)c1ccc(C2CCCCC2)cc1.Cl (stereo not drawn),31%,0.62%,9%,0.004%,100%,
CC(/N=C1\CCCCCN1)c1ccc(-c2ccccc2)cc1.Cl (stereo not drawn),44%,0.76%,0%,0.04%,100%,
CC(/N=C1\CCCCCN1)c1ccc(CCc2ccccc2)cc1.Cl (stereo not drawn),37%,0.91%,8%,0.013%,78%,%max [15]: 0%
CC(/N=C1\CCCN1C)c1ccc(CCc2ccccc2)cc1 (stereo not drawn),29%,,,,100%,
CC(/N=C1\CCCCCN1)c1ccc(C=C(c2ccccc2)c2ccccc2)cc1.Cl (stereo not drawn),21%,2.3%,0%,0.23%,100%,
CC(/N=C1\CCCCCN1)c1ccc(C=C2c3ccccc3-c3ccccc32)cc1.Cl (stereo not drawn),38%,0.42%,6%,0.02%,100%,
CC(/N=C1\CCCCCN1)c1ccc(Oc2ccccc2)cc1.Cl (stereo not drawn),25%,0.26%,15%,0.01%,100%,inhibition in vivo at 100 mg/kg (Cavia porcellus [1]): 8%; ΔT % at 100 mg/kg (Cavia porcellus [2]): 17.7%; ΔT % at 100 mg/kg (Cavia porcellus [5]): 49%; inhibition in vivo at 100 mg/kg (Cavia porcellus [6]): 29%; ΔT % at 30 mg/kg (Cavia porcellus [7]): 42.2%; ΔT % at 30 mg/kg (Cavia porcellus [8]): 24.4%; inhibition in vivo at 30 mg/kg (Cavia porcellus [10]): 38%; inhibition in vivo at 30 mg/kg (Cavia porcellus [11]): 53%
CC(/N=C1\CCCCCN1)c1ccccc1OCCc1ccccc1 (stereo not drawn),30%,,11%,,81%,
CC(/N=C1\CCCCCN1)c1ccc(OCCCc2ccccc2)cc1 (stereo not drawn),,,,,74%,
CC(/N=C1\CCCCCN1)c1ccc(OCCCOc2ccccc2)cc1 (stereo not drawn),14%,,0%,,100%,
CC(/N=C1\CCCN1)c1cccc(OCCCCOc2ccccc2)c1 (stereo not drawn),16%,,0%,,100%,
CC(/N=C1\CCCCCN1)c1cc(C(C)(C)C)cc2c1CCC2(C)C (stereo not drawn),22%,,0%,,100%,
Cc1cc2c(cc1C(C)/N=C1\CCCCCN1)C(C)(C)CCC2(C)C (stereo not drawn),,,,,77%,
CC(/N=C1\CCCCCN1)c1ccc2c(c1)Cc1ccccc1-2.Cl (stereo not drawn),43%,1.5%,0%,0.06%,100%,
CC(/N=C1\CCCCCCCN1)c1ccc2c(c1)Cc1ccccc1-2 (stereo not drawn),62%,,6%,,100%,
CC(/N=C1\CCCCCN1)c1ccc2c(ccc3ccccc32)c1.Cl (stereo not drawn),43%,2.6%,4%,0.06%,100%,
CC(/N=C1\CCCN1)c1ccc2oc3ccccc3c2c1 (stereo not drawn),42%,,10%,,100%,
CC(/N=C1\CCCCCN1)c1ccc2oc3ccccc3c2c1 (stereo not drawn),,,,,67%,
CC(/N=C1\CCCCCN1)c1ccc2sc3ccccc3c2c1.Cl (stereo not drawn),52%,0.18%,2%,0.013%,100%,inhibition in vivo at 100 mg/kg (Cavia porcellus [1]): 0%; ΔT % at 100 mg/kg (Cavia porcellus [2]): 32%; ΔT % at 100 mg/kg (Cavia porcellus [5]): 53.6%; inhibition in vivo at 100 mg/kg (Cavia porcellus [6]): 0%; ΔT % at 30 mg/kg (Cavia porcellus [7]): 43.6%; ΔT % at 30 mg/kg (Cavia porcellus [8]): 20.4%; inhibition in vivo at 30 mg/kg (Cavia porcellus [10]): 3%; inhibition in vivo at 30 mg/kg (Cavia porcellus [11]): 0%
O=C(CO)OC(CC1CCCCN1)c1ccc(C=C2c3ccccc3-c3ccccc32)cc1 (stereo not drawn),28%,0.747%,1%,0.162%,99%,%max [15]: 0.003%
CCN(CC)CCN(CC(O)c1ccccc1)c1cc(Cl)ccc1Cl (stereo not drawn),10%,0.52%,,0.1%,62%,
